Bioassay records deposited in PubChem BioAssay by The Scripps Research Institute Molecular Screening Center.
Compounds with a hit are over-represented: about 2.2% of the library has one in this group of screens.
CHRM1 antagonist = human CHRM1 antagonism; CHO-K1 hM1, Fluo-8 calcium fluorescence, ACh EC80 antagonist; inhibition, % at 3 µM; actives 1.3% (n = 360,000);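 active = percent inhibition above its own plate's cutoff, namely the mean of that plate's compound wells plus 3 SD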;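 also: peak over basal fluorescence ratio during 140 s after agonist addition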
M1 ag = human M1 muscarinic receptor agonism; activation, % at 3 µM; actives 0.33% (n = 360,000); CHO-K1 hM1, Fluo-8 calcium fluorescence, agonist mode; 0% DMSO, 100% acetylcholine EC100; P11229;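 active = activation above the run's mean compound activation plus 3 SD, cut at about 16% in these data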;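 also: peak over basal fluorescence ratio within a 140 s kinetic read after compound addition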
CHRM5 antagonist = CHRM5 antagonism in calcium assay; P08912; CHO-hM5 cells, Fluo-8 calcium fluorescence, ACh EC80; inhibition, % at 3 µM; actives 0.59% (n = 360,000);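 active = inhibition above a per-plate cutoff, the mean of that plate's test compounds plus 3 SD, cut at about 27% in these data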
Target sequence (P08912 whole entry, looked up): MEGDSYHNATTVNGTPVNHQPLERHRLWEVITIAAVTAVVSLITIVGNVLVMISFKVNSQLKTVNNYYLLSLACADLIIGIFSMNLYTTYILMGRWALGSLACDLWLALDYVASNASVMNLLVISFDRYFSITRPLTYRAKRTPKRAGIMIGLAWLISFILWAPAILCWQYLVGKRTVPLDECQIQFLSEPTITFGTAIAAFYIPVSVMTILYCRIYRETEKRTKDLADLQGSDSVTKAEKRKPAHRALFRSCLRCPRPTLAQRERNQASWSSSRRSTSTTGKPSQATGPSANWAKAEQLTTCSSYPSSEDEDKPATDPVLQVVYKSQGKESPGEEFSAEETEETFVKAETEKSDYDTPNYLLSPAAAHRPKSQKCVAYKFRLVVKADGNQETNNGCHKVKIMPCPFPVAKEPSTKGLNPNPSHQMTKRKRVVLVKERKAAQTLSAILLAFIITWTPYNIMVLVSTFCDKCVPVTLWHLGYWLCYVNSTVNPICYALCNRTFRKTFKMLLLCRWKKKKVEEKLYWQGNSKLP
M5 PAM = potentiates acetylcholine response at human M5 receptor. P08912. CHO-K1 hM5, Fluo-8 calcium, ACh EC20 PAM; 0% = ACh EC20, 100% = ACh EC100. actives 0.3% (n = 360,000). activation, % at 3 µM;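 active = activation above the run cutoff, the mean activation of all test compounds plus 3 SD, cut at about 18% in these data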
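system = human M5 receptor in CHO-K1 cells | reagent = EC20 acetylcholine as agonist stimulus | compound dosing = single-point, 3 µM nominal | incubation = Fluo-8 loading 80 min at 37 °C plus 30 min room temperature | detection = Fluo-8 calcium dye fluorescence, kinetic read | benchmarks = low control EC20 acetylcholine (0%), high control EC100 acetylcholine (100%)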
CHRM1 PAM = potentiates human M1 receptor response to acetylcholine. P11229. CHO-K1 hM1, Fluo-8 calcium fluorescence, ACh EC20; 0% = ACh EC20, 100% = maximal ACh. activation, % at 3 µM. actives 0.088% (n = 360,000). AID 588819; in the data active = activation above about 19%, passing the limit was not always enough
CHRM5 agonist = agonists of human muscarinic M5 receptor (CHRM5); P08912; CHO-K1 hM5 cells, Fluo-8 calcium fluorescence; 0% DMSO wells, 100% maximal acetylcholine response; activation, % at 3 µM; actives 0.19% (n = 360,000);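 active = activation above the run's mean over test compounds plus 3 SD, cut at about 23% in these data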;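 also: signal is peak over basal fluorescence ratio across the kinetic read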
Large screens that a line does not name were inactive.

Cc1cccc(C)c1C(OCCN(C)C)C1CCCCC1 (stereo unspecified)	CHRM1 antagonist 99, CHRM5 antagonist 100
CCOC(=O)c1[nH]ncc1CN1CCCC(C(=O)c2ccc(C(C)(C)C)cc2)C1 (stereo unspecified)	CHRM1 antagonist 37.9
O=C1c2cccc3c(N4CCCCC4)ccc(c23)C(=O)N1c1ccc(O)cc1	none
Cc1nnc(SCC(=O)N2CCCC2)n(N)c1=O	none
CCN1CCN(c2ccc(N3CCN(C(=O)c4ccc(Br)o4)CC3)nn2)CC1	CHRM1 antagonist 35
CCN(CC)S(=O)(=O)c1cccc(NC(=O)/C=C/c2ccc([N+](=O)[O-])cc2)c1	none
Cc1ccc(C(=O)NCCc2nnc3ccc(SCC(=O)N4CCCCC4)nn23)cc1	none
Cc1ccc(N(CC(=O)NC2CCCC2)C(=O)CCC(=O)Nc2nc(C)cs2)cc1	none
CC(C)[C@H](NC(N)=O)C(=O)Nc1cccc(S(=O)(=O)NC2=NCCCCC2)c1	none
CN(C)c1nc(-c2cccnc2)nc(-c2ccccc2)c1C#N	none
CS(=O)(=O)N1CCN(C(=O)c2cc(-c3ccccc3)nc3ccccc23)CC1	none
COC(=O)CCCCNC(=O)Nc1ccccc1	M5 PAM 23
Cc1nn(C(C)C(=O)NCCN2CCCCCC2)c(=O)c2nn(-c3ccccc3)c(C)c12 (stereo unspecified)	CHRM1 antagonist 57.6
CCN(CC)S(=O)(=O)c1cccc(NC2=NCCCCC2)c1	CHRM1 antagonist 26.8
O=C(COC(=O)Cc1cccs1)Nc1ccc(OC(F)(F)F)cc1	none
Cn1c(=O)c(C(=O)NNC(=O)c2cccc(Cl)c2)c(O)c2ccccc21	none
CCC(=O)c1ccc(OCC(O)CN2CCN(C(c3ccccc3)c3ccccc3)CC2)cc1 (stereo unspecified)	CHRM1 antagonist 70
CCOC(=O)C[C@@H]1OC[C@H](C(C)C)N1S(=O)(=O)c1ccc(C)cc1	none (no result: CHRM1 antagonist, M1 ag, CHRM1 PAM)
CC(C)C[C@H]1CNC(=S)N1CC1CCN(CC2CCC(C(C)(C)C)CC2)CC1 (stereo partly specified)	CHRM1 antagonist 76, CHRM5 antagonist 35
COC(=O)C(C(=O)OC)c1ccccc1NS(=O)(=O)c1c(C)cc(C)cc1C	none (no result: CHRM1 antagonist, M1 ag, CHRM1 PAM)
C[N+](C)(C)c1ccc(/C=N/Nc2nc(Cl)c(C#N)c(Cl)c2Cl)cc1	CHRM5 agonist 32
OCCN1CCN(C2Cc3cc(Cl)ccc3Sc3ccc(Cl)cc32)CC1 (stereo unspecified) (tested in a mixture with another compound)	none
CC1=C(C(=O)OCC2CCCO2)C(c2ccc(C)cc2)C2=C(CCCC2=O)N1 (stereo unspecified)	M5 PAM 20
O=C(Nc1ccc(S(=O)(=O)N2CCCC2)cc1)c1ccc(CN2CCc3ccccc3C2)cc1	CHRM1 antagonist 39
CCN=C(NCC)SC1CC(=O)N(c2ccc(OCC)cc2)C1=O (stereo unspecified)	CHRM1 antagonist 30
COc1ccc2oc3ccc(OC)cc3c(=O)c2c1	none
CSc1ccccc1NC(=O)CN1CCCCC1C (stereo unspecified)	CHRM5 antagonist 35
O=C(COc1ccccc1)NC(=S)Nc1cccc2c(O)cccc12	M1 ag 19
C(=C\c1ccccc1)/CN1CCN(C(c2cccs2)c2nnnn2-c2ccc3c(c2)OCCO3)CC1 (stereo unspecified)	CHRM1 antagonist 90, CHRM5 antagonist 70
O=C(CNC(=O)c1ccc(Oc2ccccc2)cc1)OC1CCCCC1=O (stereo unspecified)	none
O=C(Oc1cccc(C(=S)N2CCOCC2)c1)c1ccc([N+](=O)[O-])cc1	none
CC(C)[N+](C)(CCOC(=O)C1c2ccccc2Oc2ccccc21)C(C)C	CHRM1 antagonist 97, CHRM5 antagonist 98
COc1ccc(C(CNC(=O)Nc2cccc(C)c2)N2CCN(C)CC2)cc1 (stereo unspecified)	none
CC1=C(C)CS(=O)N(S(=O)(=O)c2ccc(Cl)cc2)C1 (stereo unspecified)	CHRM5 agonist 24.9
Nc1cc(S(=O)(=O)C(F)(F)F)ccc1C(=O)O	none
COc1ccc(NC(=O)C(=O)c2cn(CC(=O)N3CCCC3)c3ccccc23)cc1	none
NCCNCCNCCN	none
CCCNS(=O)(=O)c1ccc(CCC(=O)Nc2cc(Cl)ccc2Oc2ccccc2)cc1	CHRM5 antagonist 29.3
O=C(Cc1ccccc1)Nc1scc(-c2ccccc2)c1C(=O)N1CCOCC1	none
COc1ccc(CC2(CO)CCN(CC3=Cc4cc(Cl)ccc4OC3)CC2)cc1	CHRM1 antagonist 27
CCN1CCC(CN2CCNC2=S)CC1	none
O=C(Nc1ccc(F)cc1)Nc1cc(OCC(F)(F)F)cc(OCC(F)(F)F)c1	CHRM5 antagonist 30.5
COc1cc(C2Nc3ccccc3C(=O)N2NS(C)(=O)=O)c([N+](=O)[O-])cc1OC (stereo unspecified)	CHRM1 PAM 27
CC1Sc2ccc(S(=O)(=O)N3CCC(C(=O)Nc4cccc(Cl)c4)CC3)cc2NC1=O (stereo unspecified)	none
CCN1CCN(c2ccc(N3CCN(S(=O)(=O)c4ccc(C)c([N+](=O)[O-])c4)CC3)nn2)CC1	CHRM1 antagonist 29
COc1ccc(CNc2ccc(Cl)cc2)cc1Cn1ccnc1	M1 ag 16.6
CCCC(=O)N(Cc1cc(=O)[nH]c2ccccc12)c1ccccc1	none
CCOC(=O)c1ccc(NC(=O)c2ccc(CN3CCc4ccccc4C3)cc2)cc1	none
O=S(=O)(c1ccccc1)N1CCN(Cc2c(O)ccc3ccccc23)CC1	none
COc1ccc(S(=O)(=O)N(CC(=O)NC2CCCCC2)c2ccc(F)cc2)cc1	none
Cc1cc(N2C(=O)C(=O)/C(=C(/O)c3ccc(F)cc3)C2c2ccc(F)cc2)no1 (stereo unspecified)	M5 PAM 21
CCOC(=O)c1c(C)[nH]c(C(=O)COC(=O)C2CC2)c1C	CHRM1 antagonist 31
CCOc1ccc(N=C2NC(=O)SC2CC(=O)OC)cc1 (stereo unspecified)	none
N/C(=N\OC(=O)CSc1ccccc1)c1ccccn1	CHRM1 PAM 28
Cc1noc(C)c1COc1ccc(C(=O)Nc2cccnc2)cc1	CHRM1 antagonist 71
